From ChEMBL document CHEMBL4428057, “Discovery, Synthesis, and Evaluation of 2,4-Diaminoquinazolines as a Novel Class of Pancreatic β-Cell-Protective Agents against Endoplasmic Reticulum (ER) Stress” (J Med Chem, 2016)
Active and inactive are the calls of the source. The rule behind the calls is not given here.

Key:
INS1 [1] = test: Protection against tunicamycin induced endoplasmic reticulum stress in rat INS-1 cells assessed as increase in cell viability after 3 days by CellTiter-Glo assay; assay type: functional, cell-based; conditions: INS1, 72 h
In short: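 INS-1 cells at 3×10^3/well (384-well) co-treated with Tm 0.1 µg/mL and compound for 72 h; CellTiter-Glo ATP luminescence. Activity is % rescue, with Tm alone = 0% and DMSO without Tm = 100%. EC50 from ten 2-fold serial dilutions by curve fit; triplicate.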

INS1 [2] = test: Protection against tunicamycin induced endoplasmic reticulum stress in rat INS-1 cells assessed as increase in cell viability at 20 uM after 24 hrs by live-cell phase-contrast image analysis; assay type: functional, cell-based
In short: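 INS-1 cells treated with or without Tm 0.1 µg/mL in the presence of compound 20 µM or DMSO for 24 h; live-cell phase-contrast images acquired at 10× magnification.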

INS1 [3] = test: Reversal of tunicamycin suppressed INS2 mRNA levels in rat INS-1 cells at 20 uM after 24 hrs by qRT-PCR method; assay type: functional, cell-based
In short: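 INS-1 cells (4×10^5/well, 6-well plates) given Tm 0.1 µg/mL ± compound 20 µM or DMSO for 24 h. INS1, INS2, PDX1 and MafA mRNA measured by qRT-PCR with rat primers. Means of 3 replicate wells, representative of 3 independent experiments; SD.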

Rattus norvegicus = species: Rattus norvegicus; test: Inhibition of IRE1alpha in rat INS-1 cells assessed as suppression of tunicamycin induced spliced XBP1 mRNA levels at 20 uM after 4 to 24 hrs in by qRT-PCR method; assay type: cell-based
In short: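 Spliced XBP1 mRNA in INS-1 cells (4×10^5/well, 6-well plates) measured by qRT-PCR with splicing-specific primers after Tm 0.1 µg/mL ± compound 20 µM or DMSO for the indicated times. Expressed as fold-increase over untreated control; 3 replicate wells, representative of 3 experiments, SD.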

[4] = target: T1, Cyclic AMP-dependent transcription factor ATF-6 alpha (Rattus norvegicus) (UniProt G3V909); test: Inhibition of ATF6 in rat INS-1 cells assessed as suppression of tunicamycin induced Bip mRNA levels at 20 uM after 4 to 24 hrs by qRT-PCR method; assay type: cell-based
T1 sequence (whole entry): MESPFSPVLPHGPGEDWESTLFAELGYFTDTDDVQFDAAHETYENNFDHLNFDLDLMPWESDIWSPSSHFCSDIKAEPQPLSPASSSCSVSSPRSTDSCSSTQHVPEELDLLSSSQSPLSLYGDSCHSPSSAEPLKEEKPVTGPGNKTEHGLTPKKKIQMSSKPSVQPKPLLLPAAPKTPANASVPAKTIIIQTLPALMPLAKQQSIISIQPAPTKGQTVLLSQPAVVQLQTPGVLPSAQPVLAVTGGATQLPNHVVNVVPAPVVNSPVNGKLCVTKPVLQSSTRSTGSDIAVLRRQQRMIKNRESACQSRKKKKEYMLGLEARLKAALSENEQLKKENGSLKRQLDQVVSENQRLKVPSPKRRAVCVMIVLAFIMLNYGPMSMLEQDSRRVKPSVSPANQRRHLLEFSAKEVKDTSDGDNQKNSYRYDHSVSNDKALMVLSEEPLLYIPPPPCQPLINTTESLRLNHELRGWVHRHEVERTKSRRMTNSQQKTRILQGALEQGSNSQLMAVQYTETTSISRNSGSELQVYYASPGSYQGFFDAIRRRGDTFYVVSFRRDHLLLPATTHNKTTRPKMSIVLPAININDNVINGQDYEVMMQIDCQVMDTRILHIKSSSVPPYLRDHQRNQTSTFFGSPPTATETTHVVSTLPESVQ
In short: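 INS-1 cells seeded at 4×10^5/well in 6-well plates, given Tm 0.1 µg/mL ± compound 20 µM or DMSO for the indicated times. Bip or GRP94 mRNA measured by qRT-PCR, expressed as fold-increase over untreated control. Means of 3 replicate wells, representative of 3 independent experiments.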

[5] = target: T2, Eukaryotic translation initiation factor 2-alpha kinase 3 (Rattus norvegicus) (UniProt Q9Z1Z1); test: Inhibition of PERK pathway in rat INS-1 cells assessed as reduction in tunicamycin induced CHOP protein levels at 20 uM after 2 to 24 hrs by Western blot analysis; assay type: cell-based
T2 sequence (whole entry): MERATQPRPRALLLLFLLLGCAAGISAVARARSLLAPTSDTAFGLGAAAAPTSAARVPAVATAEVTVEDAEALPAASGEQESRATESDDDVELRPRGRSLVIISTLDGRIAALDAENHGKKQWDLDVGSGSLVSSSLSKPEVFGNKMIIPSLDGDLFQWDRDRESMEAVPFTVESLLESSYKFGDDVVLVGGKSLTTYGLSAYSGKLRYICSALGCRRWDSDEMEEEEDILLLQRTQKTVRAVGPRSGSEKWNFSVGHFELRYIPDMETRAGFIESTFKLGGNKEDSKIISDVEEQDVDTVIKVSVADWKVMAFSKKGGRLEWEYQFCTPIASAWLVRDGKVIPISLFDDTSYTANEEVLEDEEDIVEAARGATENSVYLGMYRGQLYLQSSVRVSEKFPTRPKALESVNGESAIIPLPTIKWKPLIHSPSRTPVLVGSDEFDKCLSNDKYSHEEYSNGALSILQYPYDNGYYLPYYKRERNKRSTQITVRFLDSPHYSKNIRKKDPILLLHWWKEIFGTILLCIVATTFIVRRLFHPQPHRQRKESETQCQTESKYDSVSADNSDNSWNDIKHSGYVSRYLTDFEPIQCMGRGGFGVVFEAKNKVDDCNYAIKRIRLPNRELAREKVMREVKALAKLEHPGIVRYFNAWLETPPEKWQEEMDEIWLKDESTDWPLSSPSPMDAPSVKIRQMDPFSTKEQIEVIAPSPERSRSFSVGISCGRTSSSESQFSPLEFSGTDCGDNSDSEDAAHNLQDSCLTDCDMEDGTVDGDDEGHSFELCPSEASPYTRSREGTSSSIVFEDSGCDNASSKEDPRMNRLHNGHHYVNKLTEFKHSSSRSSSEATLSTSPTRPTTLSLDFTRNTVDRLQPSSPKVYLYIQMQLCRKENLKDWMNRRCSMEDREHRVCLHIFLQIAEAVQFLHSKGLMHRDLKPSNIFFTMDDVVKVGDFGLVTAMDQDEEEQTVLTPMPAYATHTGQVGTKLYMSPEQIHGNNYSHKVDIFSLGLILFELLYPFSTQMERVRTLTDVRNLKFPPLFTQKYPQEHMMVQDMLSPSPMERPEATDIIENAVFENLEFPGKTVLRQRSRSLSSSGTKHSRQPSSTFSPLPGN
In short: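 Western blots of INS-1 cells (8×10^5/60-mm dish) treated with Tm 0.1 µg/mL ± compound 20 µM or DMSO for the indicated times. Lysates with EDTA and phosphatase inhibitors; 20 µg protein on 7% SDS-PAGE, PVDF. Primary antibodies at 1:1000 against ATF4, CHOP, cleaved caspase 3 or PARP; α-tubulin loading control; HRP secondaries. Representative of 3 experiments.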

- inhibition [4]: Active
- inhibition [5]: Active
SMILES: COc1ccc(CNc2nc(N3CCCCC3CO)nc3ccccc23)cc1 (racemic)
- EC50 (INS1 [1]): 560 nM
- Activity (INS1 [2]): Active
- Activity (INS1 [3]): Active
- inhibition (Rattus norvegicus): Active
